Measured values: ChEMBL document CHEMBL1127659, “In vitro and in vivo activities of reduced-size antagonists of luteinizing hormone-releasing hormone” (J Med Chem, 1994)
In brackets after ≈: the same amount, converted by molar mass. Where a SMILES comes first, the peptide text is derived from it. [ ]: non-standard residue; d: D form. The star is where a group is joined. Propanoyl(3-(4-F-phenyl)) = O=C(CCc1ccc(F)cc1)*; dPhe(4-Cl) = N[C@H](Cc1ccc(Cl)cc1)C(=O)O; d1Nal = N[C@H](Cc1cccc2ccccc12)C(=O)O; d2Nal = N[C@H](Cc1ccc2ccccc2c1)C(=O)O; Lys(iPr) = CC(C)NCCCC[C@H](N)C(=O)O; NMeY = CN[C@@H](Cc1ccc(O)cc1)C(=O)O; d3Pal = N[C@H](Cc1cccnc1)C(=O)O; Nicotinoyl = O=C(c1cccnc1)*

What was measured:
Rattus norvegicus [1] = species: Rattus norvegicus; assay: Percentage suppression of the LH in castrated rat after 2 hr of doing
Rattus norvegicus [2] = species: Rattus norvegicus; assay: Effective dose required for maximal release of histamine from rat peritoneal mast cells; assay type: functional; settings: read-out: ED50 (the source's name)
Method in brief: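 Rat peritoneal mast cells; histamine release measured. ED50 is the antagonist dose giving 50% of maximal histamine release, in micrograms per milliliter. All compounds tested as TFA salts.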

Rattus norvegicus [3] = species: Rattus norvegicus; assay: In vitro antagonistic potency against release of luteinizing hormone (LH) from cultured rat pituitary cells.; assay type: functional; settings: Pituitary gland cell, read-out: pA2 (converted)
Method in brief: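 Cultured rat pituitary cells, agonist-stimulated LH release. pA2 is the negative log of the antagonist concentration that makes a 2-fold higher agonist concentration necessary to release LH. Compounds tested as TFA salts.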

| SMILES | EC50 (Rattus norvegicus [2]) | Supression (Rattus norvegicus [1]) | Kb (Rattus norvegicus [3]) |
| --- | --- | --- | --- |
| CCNC(=O)[C@@H]1CCCN1C(=O)[C@H](CCCN=C(N)N)NC(=O)[C@H](CC(C)C)NC(=O)[C@@H](Cc1c[nH]c2ccccc12)NC(=O)[C@H](Cc1ccc(O)cc1)NC(=O)[C@H](CO)NC(=O)[C@@H](Cc1c[nH]c2ccccc12)NC(=O)CCc1ccc(F)cc1 |  | 88% |  |
| CCNC(=O)[C@@H]1CCCN1C(=O)[C@H](CCCN=C(N)N)NC(=O)[C@H](CC(C)C)NC(=O)[C@@H](CCCCNC(=O)c1cccnc1)NC(=O)[C@H](Cc1ccc(O)cc1)N(C)C(=O)[C@H](CO)NC(=O)[C@@H](Cc1c[nH]c2ccccc12)NC(=O)CCc1ccc(F)cc1 | < 0.1 µg/mL | 90% |  |
| CC(C)C[C@H](NC(=O)[C@@H](CCCCNC(=O)c1cccnc1)NC(=O)[C@H](Cc1ccc(O)cc1)N(C)C(=O)[C@H](CO)NC(=O)[C@@H](Cc1cccc2ccccc12)NC(=O)CCc1ccc(F)cc1)C(=O)N[C@@H](CCCCNC(C)C)C(=O)N1CCC[C@H]1C(=O)N[C@H](C)C(N)=O ({Propanoyl(3-(4-F-phenyl))}-[d1Nal]S[NMeY][dK](Nicotinoyl)L[Lys(iPr)]P[dA]-NH2) [listing 1 of 2 here] |  |  | 7.41 pM |

The next lines start with results.

| EC50 (Rattus norvegicus [2]) | SMILES | Supression (Rattus norvegicus [1]) | Kb (Rattus norvegicus [3]) |
| --- | --- | --- | --- |
| 10 µg/mL (≈ 6.51 µM) | CC(=O)N[C@H](Cc1ccc2ccccc2c1)C(=O)N[C@H](Cc1ccc(Cl)cc1)C(=O)N[C@H](Cc1cccnc1)C(=O)N[C@@H](CO)C(=O)N(C)[C@@H](Cc1ccc(O)cc1)C(=O)N[C@H](CCCCNC(=O)c1cccnc1)C(=O)N[C@@H](CC(C)C)C(=O)N[C@@H](CCCCNC(C)C)C(=O)N1CCC[C@H]1C(=O)N[C@H](C)C(N)=O (Ac-[d2Nal][dPhe(4-Cl)][d3Pal]S[NMeY][dK](Nicotinoyl)L[Lys(iPr)]P[dA]-NH2) |  |  |
| 10.3 µg/mL (≈ 7.84 µM) | CC(C)C[C@H](NC(=O)[C@@H](CCCCNC(=O)c1cccnc1)NC(=O)[C@H](Cc1ccc(O)cc1)N(C)C(=O)[C@H](CO)NC(=O)[C@@H](Cc1cccc2ccccc12)NC(=O)CCc1ccc(F)cc1)C(=O)N[C@@H](CCCCNC(C)C)C(=O)N1CCC[C@H]1C(=O)N[C@H](C)C(N)=O ({Propanoyl(3-(4-F-phenyl))}-[d1Nal]S[NMeY][dK](Nicotinoyl)L[Lys(iPr)]P[dA]-NH2) [listing 2 of 2 here] |  |  |
